Source: ChEMBL document CHEMBL1141092, “Synthesis of malarial plasmepsin inhibitors and prediction of binding modes by molecular dynamics simulations” (J Med Chem, 2005)

Tests used:
Plasmepsin II = Plasmepsin II (Plasmodium falciparum, UniProt P46925); test: Inhibition constant against plasmepsin-2 of Plasmodium falciparum 10 min using 3 uM of DABCYL-Glu-Arg-Nle-Phe-Le u-Ser-Phe-Pro-EDANS as substrate
Procedure, shortened: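 Pro-Plm II at 3 nM is self-activated by 40 min preincubation at room temperature in 100 mM sodium acetate pH 4.5, 10% glycerol, 0.01% Tween 20. Inhibitor in DMSO (1% final) is added before 3 µM FRET substrate, and the linear fluorescence increase is read over 10 min. IC50 is fitted to a competitive Langmuir isotherm and converted to Ki via IC50/(1+[S]/Km).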

Plasmepsin I = Plasmepsin I (Plasmodium falciparum, UniProt P39898); test: Inhibition constant against plasmepsin-1 of Plasmodium falciparum, 10 min using 3 uM of DABCYL-Glu-Arg-Nle-Phe-Le u-Ser-Phe-Pro-EDANS as substrate
Procedure, shortened: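 Recombinant Plm I, amount set to match Plm II catalytic activity, in 100 mM sodium acetate pH 4.5 with 10% glycerol and 0.01% Tween 20. DMSO inhibitor dilutions (1% final DMSO) are added, then 3 µM FRET substrate. Fluorescence rise is followed over a linear 10 min. IC50 comes from a Langmuir fit assuming competitive inhibition, and Ki = IC50/(1+[S]/Km), with Km from Michaelis–Menten.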

Cathepsin D = Cathepsin D (Homo sapiens, UniProt P07339); test: Inhibition constant against pro-cathepsin D (50 ng/mL) of human liver upon incubation at pH 4.5 for 10 min using DABCYL-Glu-Arg-Nle-Phe-Le u-Ser-Phe-Pro-EDANS as substrate
Procedure, shortened: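 Human liver pro-Cat D at 50 ng/mL is activated for 20 min at 37 °C in 100 mM sodium acetate pH 4.5, 10% glycerol, 0.01% Tween 20. Inhibitor in DMSO (1% final) precedes 3 µM FRET substrate, and the fluorescence increase is followed over a linear 10 min. IC50 is from a competitive Langmuir fit, and Ki = IC50/(1+[S]/Km), with Km from Michaelis–Menten.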

Plasmepsin IV = Plasmepsin IV (Plasmodium falciparum 3D7, UniProt Q8IM16); test: Inhibition constant against plasmepsin-4 of Plasmodium falciparum
Chain of Plasmepsin IV (Q8IM16 whole entry): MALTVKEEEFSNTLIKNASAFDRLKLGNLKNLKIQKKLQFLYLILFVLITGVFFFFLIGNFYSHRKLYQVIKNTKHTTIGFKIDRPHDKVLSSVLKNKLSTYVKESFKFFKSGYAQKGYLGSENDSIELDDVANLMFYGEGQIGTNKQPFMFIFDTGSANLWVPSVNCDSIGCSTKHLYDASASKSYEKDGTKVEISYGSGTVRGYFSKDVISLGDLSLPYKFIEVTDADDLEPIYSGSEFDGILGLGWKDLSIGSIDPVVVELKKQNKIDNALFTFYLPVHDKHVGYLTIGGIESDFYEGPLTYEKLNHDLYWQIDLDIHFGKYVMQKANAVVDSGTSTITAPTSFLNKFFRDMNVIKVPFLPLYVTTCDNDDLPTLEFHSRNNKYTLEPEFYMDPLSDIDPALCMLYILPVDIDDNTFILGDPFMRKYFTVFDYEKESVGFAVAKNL

Chain of Cathepsin D (P07339 65-162 limits assumed): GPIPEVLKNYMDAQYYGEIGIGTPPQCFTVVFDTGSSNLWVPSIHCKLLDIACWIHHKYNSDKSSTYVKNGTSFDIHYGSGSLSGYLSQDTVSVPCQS
Chain of Cathepsin D (P07339 169-412 limits assumed): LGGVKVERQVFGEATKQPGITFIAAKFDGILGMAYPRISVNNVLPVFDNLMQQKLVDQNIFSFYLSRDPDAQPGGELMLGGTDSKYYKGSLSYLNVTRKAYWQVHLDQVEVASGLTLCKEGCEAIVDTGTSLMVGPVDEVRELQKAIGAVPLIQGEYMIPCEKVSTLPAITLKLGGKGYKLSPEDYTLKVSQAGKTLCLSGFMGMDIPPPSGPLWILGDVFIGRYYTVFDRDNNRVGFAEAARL
Chain of Plasmepsin I (P39898 whole entry): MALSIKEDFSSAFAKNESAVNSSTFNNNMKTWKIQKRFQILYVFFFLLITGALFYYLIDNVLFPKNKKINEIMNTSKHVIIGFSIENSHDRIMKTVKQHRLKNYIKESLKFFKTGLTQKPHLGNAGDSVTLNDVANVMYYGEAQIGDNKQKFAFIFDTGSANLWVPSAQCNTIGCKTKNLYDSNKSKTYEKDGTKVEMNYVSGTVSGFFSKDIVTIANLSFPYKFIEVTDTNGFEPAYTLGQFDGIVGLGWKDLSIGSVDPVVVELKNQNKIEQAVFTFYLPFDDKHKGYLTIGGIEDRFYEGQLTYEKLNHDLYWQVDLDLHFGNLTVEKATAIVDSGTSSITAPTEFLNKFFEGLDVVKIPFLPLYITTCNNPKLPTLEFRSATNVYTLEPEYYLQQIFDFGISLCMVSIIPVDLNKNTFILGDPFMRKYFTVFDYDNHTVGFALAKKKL
Chain of Plasmepsin II (P46925 whole entry): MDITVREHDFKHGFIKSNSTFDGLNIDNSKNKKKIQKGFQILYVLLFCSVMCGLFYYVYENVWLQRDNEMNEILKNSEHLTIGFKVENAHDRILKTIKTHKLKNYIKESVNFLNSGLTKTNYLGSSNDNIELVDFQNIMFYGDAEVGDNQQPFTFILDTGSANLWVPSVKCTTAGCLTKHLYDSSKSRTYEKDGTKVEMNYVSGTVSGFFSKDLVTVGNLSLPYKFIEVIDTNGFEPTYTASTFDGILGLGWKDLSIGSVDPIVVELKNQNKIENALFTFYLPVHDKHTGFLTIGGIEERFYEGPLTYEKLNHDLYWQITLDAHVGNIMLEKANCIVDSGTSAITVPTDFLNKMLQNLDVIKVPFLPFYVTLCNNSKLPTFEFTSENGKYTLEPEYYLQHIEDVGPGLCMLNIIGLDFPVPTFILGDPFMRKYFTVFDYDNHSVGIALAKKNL

SMILES | Ki (Plasmepsin II) | Ki (Plasmepsin I) | Ki (Cathepsin D) | Ki (Plasmepsin IV)
O=C(N[C@H]1c2ccccc2C[C@H]1O)[C@H](OC/C=C/Br)[C@H](O)[C@@H](O)[C@@H](OC/C=C/Br)c1nnc(CCCc2ccccc2)o1 | 2300 nM | 1600 nM | > 6 µM | –
Cc1n[nH]c([C@H](OC/C=C/Br)[C@H](O)[C@@H](O)[C@@H](OC/C=C/Br)C(=O)N[C@H]2c3ccccc3C[C@H]2O)n1 | > 5000 nM | > 3000 nM | > 6 µM | –
Cc1nnc([C@H](OC/C=C/Br)[C@H](O)[C@@H](O)[C@@H](OC/C=C/Br)C(=O)N[C@H]2c3ccccc3C[C@H]2O)o1 | > 5000 nM | > 3000 nM | > 6 µM | –
CC(C)(C)c1ccc(C(=O)NNC(=O)[C@H](OC/C=C/Br)[C@H](O)[C@@H](O)[C@@H](OC/C=C/Br)C(=O)N[C@H]2c3ccccc3C[C@H]2O)cc1 | 142 nM | 198 nM | > 6 µM | –
CN1CCN(CCC(=O)NNC(=O)[C@H](OC/C=C/Br)[C@H](O)[C@@H](O)[C@@H](OC/C=C/Br)C(=O)N[C@H]2c3ccccc3C[C@H]2O)CC1 | 586 nM | 1090 nM | > 6 µM | –
O=C(Cc1ccccc1)NNC(=O)[C@H](OC/C=C/Br)[C@H](O)[C@@H](O)[C@@H](OC/C=C/Br)C(=O)N[C@H]1c2ccccc2C[C@H]1O | 14 nM | 31 nM | > 6 µM | –
C=CCO[C@@H](C(=O)N[C@H]1c2ccccc2C[C@H]1O)[C@H](O)[C@@H](O)[C@@H](OCC=C)C(=O)N[C@H]1c2ccccc2C[C@H]1O | – | – | – | > 5000 nM
O=C(CCCc1ccccc1)NNC(=O)[C@H](OC/C=C/Br)[C@H](O)[C@@H](O)[C@@H](OC/C=C/Br)C(=O)N[C@H]1c2ccccc2C[C@H]1O | 10 nM | 11 nM | > 6 µM | –
O=C(NNC(=O)[C@H](OC/C=C/Br)[C@H](O)[C@@H](O)[C@@H](OC/C=C/Br)C(=O)N[C@H]1c2ccccc2C[C@H]1O)c1ccccc1 | 168 nM | 261 nM | > 6 µM | –
O=C(CCc1ccccc1)NNC(=O)[C@H](OC/C=C/c1ccc2c(c1)OCO2)[C@H](O)[C@@H](O)[C@@H](OC/C=C/c1ccc2c(c1)OCO2)C(=O)N[C@H]1c2ccccc2C[C@H]1O | 11 nM | 6 nM | 0.8 µM | –
CC(C)(C)c1ccc(-c2nnc([C@H](OC/C=C/Br)[C@H](O)[C@@H](O)[C@@H](OC/C=C/Br)C(=O)N[C@H]3c4ccccc4C[C@H]3O)o2)cc1 | > 5000 nM | > 3000 nM | > 6 µM | –
CC(=O)NNC(=O)[C@H](OC/C=C/Br)[C@H](O)[C@@H](O)[C@@H](OC/C=C/Br)C(=O)NNC(C)=O | > 5000 nM | > 3000 nM | > 6 µM | –
O=C(CCc1ccccc1)NNC(=O)[C@H](OC/C=C/Br)[C@H](O)[C@@H](O)[C@@H](OC/C=C/Br)C(=O)N[C@H]1c2ccccc2C[C@H]1O | 7 nM | 9 nM | > 6 µM | –
O=C(CCN1CCOCC1)NNC(=O)[C@H](OC/C=C/Br)[C@H](O)[C@@H](O)[C@@H](OC/C=C/Br)C(=O)N[C@H]1c2ccccc2C[C@H]1O | 1300 nM | 2000 nM | > 6 µM | –
O=C(N[C@H]1c2ccccc2C[C@H]1O)[C@H](OC/C=C/Br)[C@H](O)[C@@H](O)[C@@H](OC/C=C/Br)c1nnc(-c2ccccc2)o1 | 3400 nM | > 3000 nM | > 6 µM | –

The next lines start with the values.

Ki (Plasmepsin II) | Ki (Plasmepsin I) | Ki (Cathepsin D) | Ki (Plasmepsin IV) | SMILES
2100 nM | > 3000 nM | > 6 µM | – | O=C(N[C@H]1c2ccccc2C[C@H]1O)[C@H](OC/C=C/Br)[C@H](O)[C@@H](O)[C@@H](OC/C=C/Br)c1nnc(Cc2ccccc2)o1
145 nM | 38 nM | 1.2 µM | – | CC(=O)c1ccc(/C=C/CO[C@@H](C(=O)NNC(=O)CCc2ccccc2)[C@H](O)[C@@H](O)[C@@H](OC/C=C/c2ccc(C(C)=O)cc2)C(=O)N[C@H]2c3ccccc3C[C@H]2O)cc1
6 nM | 19 nM | > 6 µM | – | O=C(CCc1c[nH]c2ccccc12)NNC(=O)[C@H](OC/C=C/Br)[C@H](O)[C@@H](O)[C@@H](OC/C=C/Br)C(=O)N[C@H]1c2ccccc2C[C@H]1O
359 nM | 698 nM | > 6 µM | – | CC(=O)NNC(=O)[C@H](OC/C=C/Br)[C@H](O)[C@@H](O)[C@@H](OC/C=C/Br)C(=O)N[C@H]1c2ccccc2C[C@H]1O
> 5000 nM | > 3000 nM | > 6 µM | 35 nM | CC(C)(C)c1ccc(-c2nnc([C@H](OC/C=C/Br)[C@H](O)[C@@H](O)[C@@H](OC/C=C/Br)c3nnc(-c4ccc(C(C)(C)C)cc4)o3)o2)cc1
1500 nM | 1840 nM | 3 µM | 478 nM | CC(C)(C)c1ccc(C(=O)NNC(=O)[C@H](OC/C=C/Br)[C@H](O)[C@@H](O)[C@@H](OC/C=C/Br)C(=O)NNC(=O)c2ccc(C(C)(C)C)cc2)cc1
161 nM | 124 nM | > 6 µM | – | C=CCO[C@@H](C(=O)NNC(=O)CCc1ccccc1)[C@H](O)[C@@H](O)[C@@H](OCC=C)C(=O)N[C@H]1c2ccccc2C[C@H]1O
> 5000 nM | > 3000 nM | > 6 µM | – | Cc1nnc([C@H](OC/C=C/Br)[C@H](O)[C@@H](O)[C@@H](OC/C=C/Br)c2nnc(C)o2)o1
2900 nM | > 3000 nM | > 6 µM | – | O=C(N[C@H]1c2ccccc2C[C@H]1O)[C@H](OC/C=C/Br)[C@H](O)[C@@H](O)[C@@H](OC/C=C/Br)c1nnc(CCc2ccccc2)o1
